Screening data (PubChem)
MC4R ag barr: human MC4R agonism via beta-arrestin. P32245. AID 540308. 360,000 tested, 0.98% active. activation, % at 8.9 µM. U2OS MC4R beta-arrestin complementation, luminescence; percent of melanotan II response, DMSO zero;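 active means activation above a per-plate cutoff, the mean activation of sample wells on that plate plus 3 SD, cut at about 8% in these data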
TLR4-MyD88 BLA: inhibitors of human TLR4-MyD88 binding | inhibition, % at 8.4 µM | HeLa CL3-4 TLR4/MyD88 BLA complementation, FRET ratio | AID 861 | O00206+Q99836 | 200,000 tested, 0.18% active; in the data active means inhibition above about 25%;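 further: 0% = vehicle and 100% = reference inhibitor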
TLR9-MyD88 block: TLR9-MyD88 interaction inhibition. Q9NR96+Q99836. CHO BLA complementation TLR9-MyD88, CCF4 FRET ratio. inhibition, % at 4.98 µM. 340,000 tested, 0.21% active;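 active means inhibition above the mean over all tested compounds plus 3 SD, cut at about 21% in these data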;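 further: 0% = DMSO only wells and 100% = clavulanate BLA inhibitor control wells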
MC4R antag cAMP: blocks human MC4R cAMP signaling | P32245 | MC4R-expressing cells, MTII-stimulated cAMP, LANCE TR-FRET | inhibition, % at 6.5 µM | 360,000 tested, 0.48% active | AID 540295;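 active means inhibition above its plate's cutoff, the mean of tested wells on that plate plus 3 SD, cut at about 29% in these data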;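 further: 0% = Melanotan II alone and 100% = Melanotan II plus saturating MCL0020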
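Material: human MC4R-expressing U2OS cells. Probe or stimulus: Melanotan II challenge. Dosing: 6.5 µM single dose. Times: 30-min compound, 1-h challenge, 1-h detection, room temperature. Technique: TR-FRET with Eu-cAMP and labeled anti-cAMP, 671 nm. Replication: singlicate.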
NTR1 ag: agonists of human neurotensin receptor NTR1; NTR1-U2OS beta-arrestin-GFP spot imaging, agonist mode; activation, % at 20 µM; 330,000 tested, 0.17% active; AID 493036;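 active means activation at or above 40% of the spot to cytoplasm intensity ratio, with at least 20 cells analyzed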;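 further: 0% = DMSO without peptide and 100% = 100 nM NTR1 peptide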
NOD2-RIPK2 inh: inhibitors of human NOD2-RIPK2 interaction. CHO BLA complementation NOD2-RIPK2, CCF4 ratio. O43353. inhibition, % at 4.98 µM. 360,000 tested, 0.38% active; in the data active means inhibition above about 21%;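 further: 0% = vehicle only and 100% = reference blocker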
TLR4-MyD88 conf: TLR4-MyD88 interaction inhibition confirmed. shares compounds with TLR4-MyD88 BLA. HeLa CL3-4 BLA complementation, CCF4 FRET ratio. inhibition, % at 8.4 µM. 350 tested, 50% active. AID 941;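 active means mean inhibition across three repeat runs above about 25% carried over from the earlier screen, limit read from the data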;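 further: plate controls were DMSO only for no effect and clavulanic acid blocking BLA at full dose for full effect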
BLA inhibitor ct: inhibits beta-lactamase activity, counter-screen to TLR4-MyD88 binding inhibitors | HeLa BLA reporter, CCF4 FRET ratio | inhibition, % at 8.4 µM | shares compounds with TLR4-MyD88 BLA | AID 1237 | 350 tested, 63% active;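 active means mean inhibition over three repeats above about 26% taken from the earlier screen, limit read from the data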;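 further: HeLa cells stably expressing beta-lactamase reporter as counterscreen for TLR4-MyD88 inhibitors; 0% = DMSO and 100% = clavulanic acid full inhibition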
TLR9-MyD88 conf: confirmation of human TLR9-MyD88 binding inhibitors. shares compounds with TLR9-MyD88 block. CHO TLR9/MyD88 BLA complementation, CCF4 FRET ratio. inhibition, % at 4.98 µM. 680 tested, 51% active. AID 540250;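 active means mean inhibition across three repeats above about 21% taken from the earlier screen, limit read from the data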;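 further: blue over green emission ratio reports constitutive TLR9 MyD88 association via BLA complementation; 0% = DMSO vehicle wells and 100% = clavulanate BLA inhibitor wells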
Target sequence (Q9NR96 whole entry, looked up): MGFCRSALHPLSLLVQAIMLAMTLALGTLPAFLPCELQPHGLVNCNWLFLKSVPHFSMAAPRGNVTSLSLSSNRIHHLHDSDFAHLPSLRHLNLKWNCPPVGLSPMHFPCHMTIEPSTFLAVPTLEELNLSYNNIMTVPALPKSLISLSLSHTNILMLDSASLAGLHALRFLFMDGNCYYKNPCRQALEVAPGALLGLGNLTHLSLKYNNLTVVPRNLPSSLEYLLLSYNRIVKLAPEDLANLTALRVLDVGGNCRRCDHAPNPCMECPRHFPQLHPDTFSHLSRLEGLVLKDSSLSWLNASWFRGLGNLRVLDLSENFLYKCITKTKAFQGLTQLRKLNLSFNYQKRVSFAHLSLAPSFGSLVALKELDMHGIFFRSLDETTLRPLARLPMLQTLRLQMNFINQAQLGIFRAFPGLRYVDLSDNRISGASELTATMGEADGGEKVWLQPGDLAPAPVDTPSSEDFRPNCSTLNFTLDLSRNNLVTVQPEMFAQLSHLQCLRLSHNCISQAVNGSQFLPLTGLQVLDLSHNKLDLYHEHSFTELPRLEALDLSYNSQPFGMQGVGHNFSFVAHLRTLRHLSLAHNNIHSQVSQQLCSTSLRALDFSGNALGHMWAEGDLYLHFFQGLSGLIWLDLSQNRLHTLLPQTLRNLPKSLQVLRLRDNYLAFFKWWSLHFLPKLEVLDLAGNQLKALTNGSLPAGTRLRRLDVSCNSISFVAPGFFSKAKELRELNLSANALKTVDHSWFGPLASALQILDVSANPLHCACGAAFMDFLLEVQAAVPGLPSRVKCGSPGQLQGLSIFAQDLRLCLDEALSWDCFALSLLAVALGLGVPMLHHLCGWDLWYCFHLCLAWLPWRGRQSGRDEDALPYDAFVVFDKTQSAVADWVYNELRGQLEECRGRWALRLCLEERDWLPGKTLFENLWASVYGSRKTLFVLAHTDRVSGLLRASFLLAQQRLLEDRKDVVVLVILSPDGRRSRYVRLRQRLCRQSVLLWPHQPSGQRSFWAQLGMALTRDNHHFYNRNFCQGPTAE
BLA counter-1: beta-lactamase reporter inhibition, counter-screen artifact. AID 540251. CHO-BLA cells, CCF4 FRET ratio, BLA reporter. shares compounds with TLR9-MyD88 block. 680 tested, 7% active. inhibition, % at 4.98 µM;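 active means mean inhibition above a 50% cutoff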;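 further: counterscreen of TLR9-MyD88 hits on CMV-driven BLA in CHO-K1 cells; 0% = DMSO alone and 100% = clavulanate blocking BLA; higher means less blue over green ratio so more BLA blockade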
TLR9 CHO tox: CHO cell toxicity counter-screen for TLR9-MyD88 inhibitors. inhibition, % at 4.98 µM. shares compounds with TLR9-MyD88 block. TLR9-MyD88 CHO cells cytotoxicity, luminescence. 680 tested, 39% active; in the data active means inhibition above about 11%
U2OS cAMP counter: nonselective cAMP signaling inhibitor, MC4R antagonist counter-screen | shares compounds with MC4R antag cAMP | parental U2OS, forskolin cAMP, LANCE TR-FRET | inhibition, % at 6.5 µM | 1,600 tested, 26% active | AID 602193;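 active means mean inhibition over triplicates above the low-control well mean plus 3 SD, set per campaign, cut at about 13% in these data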;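 further: signal is single emission at 671 nm which falls as cellular cAMP rises; 0% = forskolin-stimulated wells and 100% = buffer without forskolin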
MC4R cAMP antag: human MC4R cAMP antagonism confirmation; shares compounds with MC4R antag cAMP; MC4R-expressing cells, MTII-stimulated cAMP, TR-FRET; inhibition, % at 6.5 µM; 1,600 tested, 27% active; in the data active means inhibition above about 29%;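 further: 0% = agonist stimulated wells alone and 100% = agonist stimulated wells plus saturating reference antagonist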
NOD2-RIPK2 conf: NOD2-RIPK2 interaction inhibition confirmed. shares compounds with NOD2-RIPK2 inh. CHO cells, NOD2-RIPK2 BLA complementation, CCF4 FRET. inhibition, % at 4.98 µM. 1,200 tested, 70% active. AID 624370;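 active means mean inhibition across replicates above a set limit taken from the earlier primary screen, cut at about 21% in these data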;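 further: 0% = DMSO-only wells and the high end = clavulanate BLA-blocked wells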
BLA counter-2: counter-screen for NOD2-RIPK2 interaction inhibitors: BLA reporter. AID 624371. inhibition, % at 4.98 µM. shares compounds with NOD2-RIPK2 inh. 1,200 tested, 57% active. CHO BLA reporter, CCF4 FRET ratio, counterscreen;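 active means mean inhibition above the low-control mean inhibition plus three low-control SD, cut at about 11% in these data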;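 further: 0% = DMSO only wells and 100% = clavulanate high control wells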
Active calls of the source: *. Most compounds without a hit are left out; they make up all but 1.9% or so of the library.

Results for O=C(COc1ccc(CNC[C@H]2O[C@@H](n3ccc(=O)[nH]c3=O)[C@H](O)[C@@H]2O)cc1)Nc1nccs1 ?
NOD2-RIPK2 inh: -9

Results for COc1ccc(-c2cc(N)n(S(=O)(=O)c3c(F)c(F)c(F)c(F)c3F)n2)cc1OC ?
MC4R ag barr: -2; TLR4-MyD88 BLA: 27*; TLR9-MyD88 block: 18; MC4R antag cAMP: -45; NTR1 ag: -2; NOD2-RIPK2 inh: 59*; TLR4-MyD88 conf: 17; BLA inhibitor ct: -11; NOD2-RIPK2 conf: 86*; BLA counter-2: 18*

What do the screens show for `CC1CCCCC1NC(=O)COC(=O)CN1C(=O)c2ccccc2C1=O` (stereo not drawn)?
MC4R ag barr: 0; TLR9-MyD88 block: 2; MC4R antag cAMP: -3; NTR1 ag: -1; NOD2-RIPK2 inh: 8

Results for O=C(/C=C/c1cn(CC(O)CN2CCCCCC2)c2ccccc12)c1cccs1 (stereo not drawn) ?
MC4R ag barr: -1; TLR4-MyD88 BLA: 31*; TLR9-MyD88 block: 47*; MC4R antag cAMP: -9; NTR1 ag: -3; NOD2-RIPK2 inh: 47*; TLR4-MyD88 conf: 37*; BLA inhibitor ct: 60*; TLR9-MyD88 conf: 28*; BLA counter-1: 27; TLR9 CHO tox: 2; NOD2-RIPK2 conf: 56*; BLA counter-2: 52*

What do the screens show for `C(=Cc1c[nH]c2ccccc12)c1nccc2ccccc12`?
MC4R ag barr: 2; TLR9-MyD88 block: 12; MC4R antag cAMP: -6; NOD2-RIPK2 inh: 3

How did Cc1cccc(CN2CCN([C@@H]3CS(=O)(=O)N[C@H]3COCc3ccccc3)CC2)c1 do in these assays?
NOD2-RIPK2 inh: 2

How did C[C@H]1CCCCO[C@H](CN(C)C(=O)C2CCCCC2)[C@@H](C)CN([C@@H](C)CO)C(=O)c2cc(NC(=O)NC3CCCCC3)ccc2O1 do in these assays?
MC4R ag barr: -2; TLR9-MyD88 block: -14; MC4R antag cAMP: 5; NOD2-RIPK2 inh: -4

Results for O=C(Cn1ncc(Cl)c(Cl)c1=O)c1ccc(Cl)cc1 ?
MC4R ag barr: -1; TLR4-MyD88 BLA: 29*; TLR9-MyD88 block: 32*; MC4R antag cAMP: 2; NOD2-RIPK2 inh: 34*; TLR4-MyD88 conf: 22; BLA inhibitor ct: 8; TLR9-MyD88 conf: 18; BLA counter-1: 13; TLR9 CHO tox: 72*; NOD2-RIPK2 conf: 39*; BLA counter-2: 6

What do the screens show for `Cc1[nH]c(=O)c(C#N)c2c1CCCC2`?
MC4R ag barr: -1; TLR4-MyD88 BLA: 2; TLR9-MyD88 block: -17; MC4R antag cAMP: 7; NTR1 ag: 3; NOD2-RIPK2 inh: -12

What do the screens show for `CCCCNC(=O)c1nn(-c2ccccc2OC)c(=O)c2ccccc12`?
MC4R ag barr: 0; TLR4-MyD88 BLA: 26*; TLR9-MyD88 block: 24*; MC4R antag cAMP: 0; NTR1 ag: -1; NOD2-RIPK2 inh: 26*; TLR4-MyD88 conf: 20; BLA inhibitor ct: 23; TLR9-MyD88 conf: 14; BLA counter-1: 18; TLR9 CHO tox: 1; NOD2-RIPK2 conf: 23*; BLA counter-2: 24*

How did CC1=C(C(=O)N2CCCCCC2)CC(CC(=O)NCCc2ccccn2)C(=O)N1CCCN1CCCC1=O (stereo not drawn) do in these assays?
NOD2-RIPK2 inh: -8

What do the screens show for `Cc1n[nH]c(C)c1N1C(=O)c2cccc3c(Br)ccc(c23)C1=O`?
MC4R ag barr: -4; TLR4-MyD88 BLA: 73*; TLR9-MyD88 block: 48*; MC4R antag cAMP: 8; NTR1 ag: 9; NOD2-RIPK2 inh: 57*; TLR4-MyD88 conf: 45*; BLA inhibitor ct: 79*; TLR9-MyD88 conf: 22*; BLA counter-1: 26; TLR9 CHO tox: 4; NOD2-RIPK2 conf: 71*; BLA counter-2: 59*

How did N/C(=N\OC(=O)c1ccccc1Br)c1cccc([N+](=O)[O-])c1 do in these assays?
MC4R ag barr: 0; TLR9-MyD88 block: 0; MC4R antag cAMP: -2; NTR1 ag: 7; NOD2-RIPK2 inh: 0

How did Cc1ccc(NC(=O)CN(C)C(=O)Cn2ncc(Cl)c(Cl)c2=O)cc1 do in these assays?
MC4R ag barr: -1; TLR4-MyD88 BLA: 32*; TLR9-MyD88 block: 16; MC4R antag cAMP: 30*; NOD2-RIPK2 inh: 25*; TLR4-MyD88 conf: 16; BLA inhibitor ct: 4; U2OS cAMP counter: 26*; MC4R cAMP antag: 24; NOD2-RIPK2 conf: 23*; BLA counter-2: 5

What do the screens show for `Cc1cccc(C)c1-n1c(C)cc(/C=N\Nc2ccc([N+](=O)[O-])cn2)c1C`?
MC4R ag barr: -1; TLR4-MyD88 BLA: 29*; TLR9-MyD88 block: 44*; MC4R antag cAMP: 10; NTR1 ag: -1; NOD2-RIPK2 inh: 30*; TLR4-MyD88 conf: 35*; BLA inhibitor ct: 64*; TLR9-MyD88 conf: 31*; BLA counter-1: 27; TLR9 CHO tox: 0; NOD2-RIPK2 conf: 61*; BLA counter-2: 62*

How did CCN1CCN(C(=O)/C=C/c2ccc(C(C)C)cc2)CC1 do in these assays?
MC4R ag barr: -3; TLR9-MyD88 block: 4; MC4R antag cAMP: 6; NTR1 ag: 1; NOD2-RIPK2 inh: -8
